# Bioassay records: PubChem BioAssay, several laboratories
# Only some compounds are listed: those with a hit (about 2% of all), similar ones and a draw of the others.
# NR2E3 ag-1 – activates human NR2E3 receptor; Q9Y5X4; CHO-S Gal4-NCOR/VP16-NR2E3 two-hybrid, luciferase; inhibition of corepressor binding, % at 3.98 µM; actives 0.35% (n = 360,000); AID 602229;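 active = inhibition above the mean of all tested compounds plus 3 SD, cut at about 70% in these data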;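 also: 0% = DMSO with NR2E3 transfected cells and 100% = cells lacking NR2E3 construct; higher means lower luciferase signal from less NR2E3 corepressor binding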
# Myeloid diff 2 – compounds promoting myeloid differentiation; ER-HoxA9 myeloid progenitors, lysozyme-GFP differentiation, flow cytometry; calls only at 10 µM; actives 1% (n = 360,000); AID 624256;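 active = normalized GFP-positive differentiation at or above the plate's own cutoff, the solvent-only control mean plus 3 SD; inconclusive = no clear call, values can overlap the other calls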;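 also: cells exposed to compound for four days before flow analysis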
# NR2E3 ag-2 – activates human photoreceptor nuclear receptor NR2E3 | GST-NR2E3/biotin-RetCOR TR-FRET, 1536-well | inhibition of corepressor binding, % at 4.78 µM | actives 0.12% (n = 320,000) | AID 2300;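 active = percent inhibition above the cutoff of mean plus 3 SD of all tested compounds, set per screening campaign, cut at about 20% in these data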;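 also: 0% = DMSO wells and 100% = biotin wells as full block of FRET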
#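 Material: NR2E3–RetCOR corepressor complex / Incubation: Compound–protein incubation for 5 h at 4 °C / Dosing: compound at 4.8 µM, single dose / Detection: time-resolved FRET / Benchmarks: high control biotin, low control 0.6% DMSO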
# T cell modulator – T cell immune modulators affecting CD8 T cell-vesicle binding; 2C CD8+ T cell-vesicle binding, flow cytometry; active compounds read low; response (vesicle binding), % at 7 µM; actives 0.068% (n = 330,000);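 active = response, share of CD8 T cells binding vesicles, and their 90th percentile fluorescence all below set limits, cut at about 80% in these data, passing the limit was not always enough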;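 also: values below 100% mean blocked vesicle binding to the CD8+ T cells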
#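 Test system: purified 2C TCR transgenic mouse naive CD8+ T cells. Probe or stimulus: QL9-peptide-loaded Drosophila micro-vesicles bearing Ld, ICAM-1 and B7-1. Incubation: binding step 1.5 h, 37 °C, antibody labelling 20 min, ice. Measured by: flow cytometry of vesicle-bound cells.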
# FXN GAA850 act – increases GAA850 frataxin promoter reporter activity | HEK293 lucGAA850 FXN promoter luciferase reporter, 24 h; percent of 10 µM SAHA response | activation, % at 6 µM | actives 0.56% (n = 360,000) | AID 540364;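 active = activation above the average of all compounds screened plus 3 SD, cutoff fixed separately per campaign, cut at about 7.5% in these data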;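 also: 0% = DMSO wells and 100% = 10 µM SAHA wells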
# NR2E3 ag confirm-1 – NR2E3 (human) agonism, confirmation | shares compounds with NR2E3 ag-2 | activation (reported as inhibition), % at 3.98 µM | cell-free NR2E3 corepressor release, TR-FRET, 5 h | actives 39% (n = 360); in the data active = activation above about 20%
# PPARg-NCOR2 ag – PPARg-NCOR2 interaction agonism, NR2E3 counter-screen; TR-FRET PPARg-NCOR2 coregulator interaction, biochemical; actives 45% (n = 360); AID 504787; inhibition, % at 3.98 µM; shares compounds with NR2E3 ag-2; in the data active = inhibition above about 20%;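 also: 0% = DMSO vehicle and 100% = wells without protein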
# NR2E3 ag confirm-2 – NR2E3 agonism confirmed in two-hybrid assay; shares compounds with NR2E3 ag-1; CHO-S mammalian two-hybrid NR2E3-NCOR, luciferase luminescence; inhibition, % at 3.98 µM; actives 51% (n = 2,300); AID 624378;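 active = average inhibition above a cutoff equal to the mean inhibition of all tested compounds plus one SD, cut at about 70% in these data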;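 also: 0% = DMSO in NR2E3 cells and 100% = DMSO in cells lacking NR2E3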
# GAL4-VP16 luc – counter-screen for NR2E3 agonists: GAL4-VP16 reporter inhibitors | actives 29% (n = 2,300) | AID 624379 | inhibition, % at 3.98 µM | shares compounds with NR2E3 ag-1 | CHO-S GAL4-VP16 luciferase reporter, luminescence;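 active = mean inhibition above a cutoff equal to the average over all tested compounds plus one standard deviation, cut at about 70% in these data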;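 also: luciferase from a UAS reporter driven by GAL4-VP16 transactivation; 0% = DMSO with VP16-transfected cells and 100% = DMSO with cells lacking VP16; higher means less reporter light so more repression of VP16 activity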
# * marks the source's active call; other numbers are inactive results; i = inactive; ? = inconclusive; · = no result given; + = active, no number.
SMILES,NR2E3 ag-1,Myeloid diff 2,NR2E3 ag-2,T cell modulator,FXN GAA850 act,others
COc1cc2cc(C(=O)N3CC(COS(C)(=O)=O)c4ccc(O)cc43)[nH]c2c(OC)c1OC (stereo unspecified),73*,·,·,·,-15,NR2E3 ag confirm-2=100*;GAL4-VP16 luc=94*
O=C(O)CCC(=O)NCCC1=c2ccccc2=N/C1=C\c1c(O)n(Cc2ccc(F)cc2)c(=S)[nH]c1=O,-25,+,0,841,3,
CC(=O)O[C@H]1C[C@@H]2OC3C=C(C)CCC3(C)[C@@]1(C)[C@@]21CO1 (stereo partly specified),101*,·,·,·,-15,NR2E3 ag confirm-2=98*;GAL4-VP16 luc=97*
CSc1ccccc1NP1(=O)OCC(C)([N+](=O)[O-])CO1 (stereo unspecified),16,i,·,·,1,
COCCNC(=O)c1c(NC(=O)c2ccc(Br)o2)n(Cc2ccccc2)c2nc3ccccc3nc12,-6,+,23*,248,1,NR2E3 ag confirm-1=-2;PPARg-NCOR2 ag=5
CCN(CC)C(=O)Cn1cc(/C=C2\C(=O)NC(=O)N(c3ccccc3F)C2=O)c2ccccc21,-24,+,5,i,2,
O=C1C(=O)c2ccccc2-c2ccccc21,68,?,37*,545,-15,NR2E3 ag confirm-1=39*;PPARg-NCOR2 ag=84*
CCC1CN2CCc3cc(OC)c(OC)cc3C2CC1CC1NCCc2c1[nH]c1ccc(O)cc21 (stereo unspecified),102*,·,·,·,-15,NR2E3 ag confirm-2=99*;GAL4-VP16 luc=99*
C[C@H]1CCC/C=C/C2C[C@H](O)CC2[C@H](O)/C=C/C(=O)O1 (stereo partly specified),96*,?,0,116,-9,
CN(Cc1cccc(-c2ccncc2)c1)C(=O)Oc1ccccc1Cc1ccccc1,81*,i,·,·,·,NR2E3 ag confirm-2=80*;GAL4-VP16 luc=79*
CC1CCC2[C@@H](C)C(=O)OC3O[C@]4(C)CCC1C32OO4 (stereo partly specified),5,+,-2,i,1,
CC1(C(=O)O)CC12c1ccccc1-c1ccccc12 (stereo unspecified),-1,i,·,·,1,
O=c1[nH]c(O)c(/C=C2/C=CC(c3cc(Cl)ccc3Cl)=N2)c(=O)[nH]1,-14,+,1,178,1,
CN1CCN(c2nc(N)c(Br)c(Cl)n2)CC1,-31,+,-1,620,0,
Cc1nc(N2CCN(Cc3ccc4c(c3)OCO4)CC2)[nH]c(=O)c1C,-8,i,·,·,0,
Cc1nc2c(=O)n(C)c(=O)nc-2n(C)n1,114*,?,38*,203,-15,NR2E3 ag confirm-1=40*;PPARg-NCOR2 ag=64*;NR2E3 ag confirm-2=100*;GAL4-VP16 luc=98*
CC(C)=CCN1CC[C@@]2(C)c3cc(O)ccc3C[C@@H]1C2C (stereo partly specified),12,·,·,193,-2,
CC1([N+](=O)[O-])COP(=O)(Nc2cccc(Br)c2)OC1 (stereo unspecified),5,+,·,·,0,
C[N+]1=C(/C=C/Nc2ccccc2)C(C)(C)c2ccccc21,-15,+,-3,454,2,
COC1CC2C=C(C)C=CC=CC(=O)NC(c3ccccc3)CC=CCCC(O)CC(=O)C2=C1O (stereo unspecified),103*,·,·,·,·,NR2E3 ag confirm-2=99*;GAL4-VP16 luc=95*
CN(Cc1cccc(-c2ccncc2)c1)C(=O)Oc1ccccc1Cl,88*,i,·,·,·,NR2E3 ag confirm-2=73*;GAL4-VP16 luc=77*
O=P1(NCCCl)OCCC(OO)N1CCCl (stereo unspecified),10,i,·,·,·,
CC(C)C[C@H]1COc2cc(N3CCN(C)CC3)ccc2S(=O)(=O)N1,11,i,·,·,·,
CNC(=O)Oc1ccccc1C1CCCCC1,6,i,·,·,0,
CCOC(=O)c1c(NS(=O)(=O)c2ccccc2)n(CCCOC)c2nc3ccccc3nc12,3,i,38*,116,0,NR2E3 ag confirm-1=1;PPARg-NCOR2 ag=-9
SMILES,NR2E3 ag-1,Myeloid diff 2,NR2E3 ag-2,T cell modulator,FXN GAA850 act,others
COC(=O)C1=C(c2ccc(F)cc2OCc2ccccc2)C[C@@H]2CC[C@H]1N2C(=O)NC1Cc2ccccc2C1,3,i,0,244,-2,
Oc1c(Cl)cccc1Cc1cc(Cl)cc(Cl)c1O,98*,i,·,·,-2,NR2E3 ag confirm-2=100*;GAL4-VP16 luc=93*
COc1ccc(-n2nnnc2C(CCSC)N2CCC3(CC2)C(=O)NCN3c2ccccc2)cc1 (stereo unspecified),-10,i,·,·,·,
C=CCCC1(CC(C)C)C(=O)NC(=S)NC1=O,32,·,·,·,-2,
CCCC[C@@H](C)C[C@@H](C)C(=O)N(C)[C@@H](CC(C)C)C(=O)N[C@H](C(=O)N(C)[C@H](C(=O)N1C[C@@H](O)C[C@H]1C(=O)N1C(=O)C=C[C@@H]1C)C(C)C)C(C)OC(C)=O (stereo partly specified),82*,?,·,0,7,
CN1/C(=C\C=C\C2=[N+](C)c3ccc4ccccc4c3C2(C)C)C(C)(C)c2ccccc21,·,·,-4,i,·,
COc1ccc(C2=CC(c3ccc4c(c3)OCO4)c3c(c4ccccc4oc3=O)O2)cc1OC (stereo unspecified),3,·,·,·,-2,
O=[N+]([O-])c1ccc(N2CCCC2)c2ncccc12,-4,i,2,224,2,
O=C1NCN(c2ccccc2)C12CCN(C(c1ccnc3ccccc13)c1nnnn1-c1ccc3c(c1)OCCO3)CC2 (stereo unspecified),-22,i,·,·,·,
C[C@H]1CCC[C@@H](O)CCC/C=C/c2cc(O)cc(O)c2C(=O)O1,25,i,3,339,-4,
